Reference: ChEMBL document CHEMBL4152256, “Structure-activity relationship of new antimalarial 1-aryl-3-susbtituted propanol derivatives: Synthesis, preliminary toxicity profiling, parasite life cycle stage studies, target exploration, and targeted delivery” (Eur J Med Chem, 2018)
Calls of active or inactive are those of the source. The calls are words filed in the database; no cut-off is given here.

How the values were obtained:
[1] = biological target: T1, HSP90 (Plasmodium falciparum 3D7) (UniProt Q8IL32); assay: (§1) Binding affinity to Plasmodium falciparum HSP90 nucleotide binding domain by SPR analysis
T1 sequence (whole entry): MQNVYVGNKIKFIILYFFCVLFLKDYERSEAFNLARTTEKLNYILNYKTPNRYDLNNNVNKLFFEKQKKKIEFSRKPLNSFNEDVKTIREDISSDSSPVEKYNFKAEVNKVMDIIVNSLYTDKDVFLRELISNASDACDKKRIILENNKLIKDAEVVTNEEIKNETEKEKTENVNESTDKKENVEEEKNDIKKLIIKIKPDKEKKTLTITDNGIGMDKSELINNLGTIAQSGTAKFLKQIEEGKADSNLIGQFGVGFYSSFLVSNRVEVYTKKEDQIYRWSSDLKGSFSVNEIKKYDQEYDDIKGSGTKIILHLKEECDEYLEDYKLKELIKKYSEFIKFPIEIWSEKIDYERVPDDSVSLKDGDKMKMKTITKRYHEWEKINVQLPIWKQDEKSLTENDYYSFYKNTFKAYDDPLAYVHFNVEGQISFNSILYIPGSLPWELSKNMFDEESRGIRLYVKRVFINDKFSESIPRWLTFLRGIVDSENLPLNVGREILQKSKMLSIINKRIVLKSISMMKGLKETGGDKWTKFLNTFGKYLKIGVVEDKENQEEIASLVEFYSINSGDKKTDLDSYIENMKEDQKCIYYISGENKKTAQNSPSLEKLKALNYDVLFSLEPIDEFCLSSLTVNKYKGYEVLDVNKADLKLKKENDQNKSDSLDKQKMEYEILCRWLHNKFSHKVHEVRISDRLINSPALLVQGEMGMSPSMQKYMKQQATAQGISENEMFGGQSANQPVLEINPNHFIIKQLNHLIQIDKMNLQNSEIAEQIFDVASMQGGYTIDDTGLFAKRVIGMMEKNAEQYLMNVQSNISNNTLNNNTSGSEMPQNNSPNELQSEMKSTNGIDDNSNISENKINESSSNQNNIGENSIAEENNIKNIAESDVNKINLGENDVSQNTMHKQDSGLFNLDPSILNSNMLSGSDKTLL
In short: (§2)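 Purified PfHsp90 and PfGRP94 nucleotide-binding domains were amine-coupled to a CM5 chip (3000 and 7000 RU, respectively), with a blank reference surface. Seven compound concentrations (0.4 nM–1 mM) were injected in triplicate at 30 µL/min, 25 °C, in random order. Running buffer: 10 mM HEPES pH 7.4, 150 mM NaCl, 0.005% P20, 1% DMSO, 2 mM MgCl2. Kd came from double-referenced sensorgrams.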

[2] = system: Plasmodium falciparum; assay: Binding affinity to Plasmodium falciparum GRP94 nucleotide binding domain at 0.5 mM by SYPRO orange dye based DSF analysis
In short: (§3)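 Recombinant P. falciparum Hsp90 or GRP94 nucleotide-binding domain (0.05–0.2 mg/mL, optimized per protein) in 25 mM HEPES pH 7.5, 250 mM NaCl. Compound final concentration was 0.5 mM, with SYPRO Orange at 1:1000. Samples were heated from 18 to 90 °C at 1 °C/min. Tm was taken as the Boltzmann-fit inflection point. ΔTm = Tm with ligand minus Tm without, and shifts beyond ±1 °C were counted significant.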

[3] = Cytotoxicity against human HepG2A16 cells by MTT assay; format: cell-based
In short: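 MTT viability assay on HepG2-A16 cells, giving CC50 values.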

[4] = system: Plasmodium berghei; assay: Antiplasmodial activity against GFP-fused Plasmodium berghei in Anopheles stephensi mosquitoes feeded on blood from infected mouse at 100 mg/kg, ip pretreated for 1.5 hrs followed by blood feeding of mosquito assessed as reduction in infection of mosquito and measured at 8 days post mosquitoes infection by fluorescence microscopic method relative to control; format: functional; design: scale not given: the % may be the effect or the level left
In short: (§4)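 Mice (two per group) infected ip with 200 µL PbGFP-infected RBCs (3000 parasites/µL); gametocytes checked at day 4. Compound given ip at 100 mg/kg in DMSO 1.5 h before A. stephensi fed 1 h on mice at 1% gametocytaemia. Untreated and DMSO-treated mice as controls. After 8 days, 30 mosquitoes per group dissected; midgut oocysts counted by fluorescence microscopy; inhibition relative to control oocyst numbers (100%).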

[5] = Selectivity index, ratio of CC50 for human HepG2A16 cells by MTT assay to IC50 for multidrug-resistant Plasmodium falciparum FCR-3; format: toxicity
In short: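 HepG2-A16 human hepatoma cells were tested by MTT viability assay to give CC50. Blood-stage activity was measured against the multidrug-resistant P. falciparum FCR-3 strain by [3H]-hypoxanthine incorporation to give IC50. SI = CC50 HepG2 / FCR-3 IC50.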

[6] = system: Plasmodium falciparum; assay: Antiplasmodial activity against Plasmodium falciparum FCR-3 sporozoites infected in human primary hepatocytes treated simultaneously with infection by DAPI staining based HCS analysis; format: functional, organism-based, FCR-3/Gambia; settings: Plasmodium falciparum, FCR-3/Gambia; read-out: IC50
[7] = system: Plasmodium falciparum; assay: Antiplasmodial activity against multidrug-resistant Plasmodium falciparum FCR-3 by [3H]-hypoxanthine incorporation assay; format: functional, organism-based, FCR-3/Gambia
In short: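 Blood-stage P. falciparum 3D7 and FCR-3 were tested by a modified [3H]-hypoxanthine incorporation assay. Chloroquine was the reference in all runs.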

[8] = system: Plasmodium falciparum; assay: (§5) Binding affinity to Plasmodium falciparum GRP94 nucleotide binding domain by SPR analysis; in short: as §2
[9] = biological target: T1, HSP90 (Plasmodium falciparum 3D7); assay: Binding affinity to Plasmodium falciparum HSP90 nucleotide binding domain at 0.5 mM by SYPRO orange dye based DSF analysis; in short: as §3
[10] = Selectivity index, ratio of CC50 for human HepG2A16 cells to IC50 for GFP-fused Plasmodium berghei sporozoites infected in human HepG2A16 cells; format: toxicity, cell-based; settings: read-out: Ratio CC50/IC50
In short: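 HepG2-A16 cells were grown at 3 × 10^4 per well on collagen and infected with GFP P. berghei sporozoites (5 × 10^3 to 1 × 10^4 per well) from A. stephensi salivary glands. Compounds were added at infection, from 10 µg/mL top plus seven serial dilutions, and refreshed at 3 h and then every 24 h. After 40 h at 37 °C, EEFs were methanol-fixed, anti-Hsp70 immunolabelled and counted by high-content imaging. SI = HepG2 CC50 / liver-stage IC50.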

[11] = system: Plasmodium berghei; assay: Antiplasmodial activity against GFP-fused Plasmodium berghei in Anopheles stephensi mosquitoes feeded on blood from infected mouse at 100 mg/kg, ip pretreated for 1.5 hrs followed by blood feeding of mosquito assessed as reduction in number of oocysts in mosquito midgut and measured at 8 days post mosquitoes infection by fluorescence microscopic method relative to control; format: functional; design: scale not given: the % may be the effect or the level left; in short: as §4
[12] = Cytotoxicity against human primary hepatocytes after 48 hrs by MTT assay; format: cell-based, Hepatocyte
In short: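 Primary human hepatocytes seeded at 2 × 10^5/well and grown 24 h at 37 °C, 5% CO2. Compound dilutions added in triplicate for 48 h. MTT (2 mg/mL) added for 4 h, then DMSO for 20 min; absorbance read at 550 nm. Untreated and diluent controls included; CC50 calculated.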

[13] = Selectivity index, ratio of CC50 for human primary hepatocytes to IC50 for Plasmodium falciparum FCR-3 sporozoites infected in human primary hepatocytes; format: toxicity, cell-based; settings: read-out: Ratio CC50/IC50
In short: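 Primary human hepatocytes were plated at 8 × 10^4 per well on collagen and infected with P. falciparum sporozoites (2.5 × 10^4 per well). Compounds were given at infection from 10 µg/mL plus seven dilutions, refreshed every 24 h, for 8 days. EEFs were read by Hsp70 immunostaining. […] Two independent experiments were run.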

[14] = system: Plasmodium berghei; assay: Antiplasmodial activity against GFP-fused Plasmodium berghei sporozoites infected in human HepG2A16 cells treated simultaneously with infection by fluorescence microscopic analysis; format: functional, organism-based; settings: Plasmodium berghei, HepG2A16; read-out: IC50
In short: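 HepG2-A16 cells (3 × 10^4/well, collagen-coated) infected with PbGFP sporozoites (5 × 10^3 to 1 × 10^4/well) and treated at the same time. Top concentration 10 µg/mL in DMEM, seven serial dilutions. Medium and compound renewed at 3 h and every 24 h. After 40 h at 37 °C: methanol fixation, anti-Plasmodium Hsp70 immunolabeling, Alexa 594 secondary, DAPI; high-content imaging.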

[15] = Selectivity index, ratio of GI50 for African green monkey vero cells to IC50 for multidrug-resistant Plasmodium falciparum FCR-3; format: toxicity; settings: read-out: Selectivity Index
[16] = system: Plasmodium berghei; assay: Antiplasmodial activity against Plasmodium berghei ANKA infected in mouse assessed as inhibition of parasitemia at 50 mg/kg/day, po for 4 consecutive days starting from 2 hrs post infection by MSF assay relative to control; format: functional
In short: (§6)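 Swiss male mice (20 ± 2 g) infected ip with 10^7 P. berghei ANKA parasitized cells (day 0). Five per group dosed orally 2 h after infection and daily on days 0–3. Test compounds at 50 mg/kg/day in water:DMSO; chloroquine diphosphate at 3 mg/kg/day; vehicle controls. Parasitemia measured on day 4 by MSF assay; survival checked daily.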

[17] = system: Plasmodium falciparum; assay: Antiplasmodial activity against multidrug-resistant Plasmodium falciparum C235 after 72 hrs by MSF assay; format: functional, organism-based; settings: C235, 72 h
In short: (§7)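 D6 and C235 strains from the Walter Reed Army Institute of Research were tested by the Malaria SYBR Green-I fluorescence assay.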

[18] = system: Plasmodium berghei; assay: Antiplasmodial activity against Plasmodium berghei ANKA infected in Swiss mouse assessed as reduction in parasitemia at 50 mg/kg/day, po for 4 consecutive days by Giemsa staining based assay relative to control; format: functional; design: scale not given: the % may be the effect or the level left
[19] = system: Plasmodium falciparum; assay: Antiplasmodial activity against Plasmodium falciparum D6 after 72 hrs by MSF assay; format: functional, organism-based; settings: D6, 72 h; in short: as §7
[20] = Drug encapsulation in liposomes assessed as encapsulation efficiency in citrate/phosphate buffered measured after ultracentrifugation using compound addition to preformed liposomes by UV/Vis spectroscopy relative to untreated control; format: physicochemical; settings: artificial membrane
In short: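 Compound loaded into DSPC:cholesterol:DSPE-PEG2000-Mal:DOPE-Rho (84.5:10:5:0.5) liposomes using a citrate (pH 4.0)/PBS pH gradient. Drug measured by UV/vis after SDS disruption at each step: citrate liposomes, after buffer exchange to PBS (chloroquine added to preformed liposomes here), and after ultracentrifugation. Encapsulation efficiency = % of drug that is encapsulated out of total drug in the sample.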

[21] = system: Plasmodium berghei; assay: Antiplasmodial activity against Plasmodium berghei ANKA infected in mouse assessed as inhibition of parasitemia at 3 mg/kg/day, po for 4 consecutive days starting from 2 hrs post infection by MSF assay relative to control; format: functional; in short: as §6
[22] = biological target: T2, HSP90 (Plasmodium falciparum 3D7, UniProt Q8IL32); assay: as §1; in short: as §2
T2 sequence (Q8IL32 whole entry): T1 sequence (whole entry)

[23] = as §5; in short: as §2
[24] = system: Plasmodium berghei; assay: Antiplasmodial activity against Plasmodium berghei ANKA infected in mouse assessed as mouse survival time at 3 mg/kg/day, po for 4 consecutive days starting from 2 hrs post infection by MSF assay; format: functional
In short: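 Swiss male mice (20 ± 2 g) infected i.p. with 10^7 P. berghei ANKA parasitized cells in 0.1 mL 0.9% saline (day 0). Oral dosing began 2 h post-infection and continued daily on days 0–3, five mice per batch. Test drugs were given at 50 mg/kg/day in water:DMSO and chloroquine diphosphate at 3 mg/kg/day; a vehicle control was included. Survival was checked daily, and parasitemia was read on day 4 by modified MSF assay.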

| SMILES | Activity [2] | CC50 ([3]; HepG2A16 cells) [µM] | IC50 [6] [µM] | Activity [9] | selectivity ratio [10] | CC50 at 48 h [12] [µM] | selectivity ratio [13] | IC50 [14] [µM] | Kd [22] [µM] | Kd [23] [µM] | also measured |
| --- | --- | --- | --- | --- | --- | --- | --- | --- | --- | --- | --- |
| O=[N+]([O-])c1ccc(N2CCC(NCCC(O)c3ccc(F)cc3)CC2)c(C(F)(F)F)c1 (centres undefined) | inactive | 10.4 | 1.71 | inactive | 0.6 | 19.5 | 11.4 | 18.2 | – | – | Activity [1]: inactive; Activity [4]: 24%; selectivity ratio ([5]; HepG2A16 cells, read-out: Ratio CC50/IC50): 22; IC50 ([7]; Plasmodium falciparum, FCR-3/Gambia, 3 h): 0.48 µM; Activity [8]: inactive; Activity [11]: 70% |
| O=[N+]([O-])c1ccc(N2CCC(NCCC(O)c3ccc(F)c4ccccc34)CC2)c(C(F)(F)F)c1 (stereo in doubt; 8) | – | – | 1.79 | – | 0.5 | 13.1 | 7.3 | 12.1 | – | – | selectivity ratio [15]: 37; CC50 [3]: 5.7 µM; inhibition in vivo at 50 mg/kg/day [16]: 96.4%; Ratio CC50/IC50 [5]: 38; IC50 [7]: 0.15 µM; IC50 [17]: 0.13 µM; Activity [18]: 98%; IC50 [19]: 0.11 µM |
| CCN(CC)CCCC(C)Nc1ccnc2cc(Cl)ccc12.O=P(O)(O)O.O=P(O)(O)O (centres undefined) [CHLOROQUINE PHOSPHATE] | – | – | – | – | – | – | – | – | – | – | Activity [20]: 95.8%; inhibition in vivo at 3 mg/kg/day [21]: 88.5% |
| CC(C)NCC(O)Cn1c2ccc(Cl)cc2c2cc(Cl)ccc21 (centres undefined) | inactive | – | – | inactive | – | – | – | – | 0.007 | 4480 | – |
| CCN(CC)CCCC(C)Nc1ccnc2cc(Cl)ccc12 (centres undefined) [CHLOROQUINE] | – | 137 | – | – | – | – | – | – | – | – | MSD [24]: 11 days |
| OC(CN1CCN(Cc2ccccc2)CC1)Cn1c2ccc(Cl)cc2c2cc(Cl)ccc21 (centres undefined) | inactive | – | – | inactive | – | – | – | – | 0.027 | 0.017 | – |
